Test results published in paper PMC7611345 (Clinical cancer research : an official journal of the …, 2020).
Entries after “also recorded” stand apart in the source; their conditions may differ.

Experiments:
[1] = tested on: patients with solid tumors; assay: First-in-human phase I dose escalation: safety and tolerability; type: in vivo
Outline: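 The design was a rolling-six dose escalation across 5–300 mg in 8 cohorts, starting with a single run-in dose 7 days before cycle 1. Dosing was oral, Mon-Wed-Fri, in 28-day cycles. An added cohort escalated within each patient: one week at 120 mg, then 180 mg, then 240 mg during cycle 1. Toxicity was assessed weekly. Patients with hypertension on medication or abnormal fasting glucose were excluded.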

[2] = type: in vivo; details: human, plasma, oral
[3] = tested on: p-GSK3β in platelet-rich plasma; assay: p-GSK3β; type: in vivo, human
Outline: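 Blood was sampled at baseline and at 2, 6, 24 and 48 h after the run-in dose and after the cycle 2, day 1 dose. Platelet-rich plasma was prepared, and GSK3β Ser9 phosphorylation was measured by MSD electrochemiluminescent immunoassay. Results were expressed as percent of baseline, normalized to total GSK3β, and compared with predose by Dunnett's test.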

[4] = tested on: p-cofilin in tumor biopsies; assay: p-cofilin in pre- and post-treatment tumor biopsies, Protein Simple WES assay; type: in vivo, human; details: 8 pre- and post-treatment biopsies
Outline: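 Tumor biopsies were taken pre-dose and 24 h post-dose (cycle 1 day 15 or cycle 2 day 1) at 180 mg given thrice weekly. Phospho- and total cofilin were measured by capillary immunoassay (WES), normalized to GAPDH, and quantified as the area under the chemiluminescence peak. Phospho-cofilin was expressed as percent of pre-dose level.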

p-MLC2 in tumor biopsies = assay: p-MLC2 in paired tumor biopsies by immunohistochemistry; type: in vivo, human; details: 180 mg dose level, 5 paired biopsies
Outline: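 Fresh tumor biopsies were taken before and after treatment at 180 mg. Four-μm sections were heated at 60 °C for 20 min and retrieved in Tris pH 9 at 110 °C for 6 min. Staining used primary antibody 40 min at RT, biotinylated secondary 1:200, ABC-HRP amplification, VIP substrate and hematoxylin counterstain. Positive-cell detection used intensity scores 0–3, with a random-trees classifier separating tumor from stroma.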

advanced solid tumors = assay: Clinical efficacy; type: in vivo, human; details: all dose levels
Outline: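 Patients with metastatic solid tumors who had already received standard-of-care treatment took oral test compound three days a week (Mon-Wed-Fri) in 28-day cycles. Cohorts received flat doses from 5 to 300 mg, and one further cohort used intra-patient escalation from 120 to 180 to 240 mg.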

ROCK I = details: cited from earlier work
ROCK 2 = details: cited from earlier work
AKT1 = details: cited from earlier work
AKT2 = details: cited from earlier work
AKT3 = details: cited from earlier work
[5] = Cohort 9 120-180-240 mg (n=7), grade 1

Compound: NC[C@@](O)(c1ccc(Cl)cc1)c1ccc(-c2cn[nH]c2)cc1 [AT13148]
- dose-limiting toxicity ([1]; 180 mg): skin rash; also recorded: maculopapular rash
- dose-limiting toxicities ([1]; 240 mg): pneumonitis and elevated liver enzymes; also recorded: elevated transaminases and pneumonitis
- dose-limiting toxicity ([1]; 300 mg): hypotension
- most common (treatment related) side effects ([1]; 5 - 300 mg): fatigue, nausea, headaches and hypotension; also recorded: hypotension, nausea, headache and fatigue
- Anorexia, No. subjects ([1]; Cohort 1 5 mg (n=4), grade 1): 1
- Nausea, No. subjects ([1]; Cohort 1 5 mg (n=4), grade 1): 1
- Fatigue, No. subjects ([1]; Cohort 1 5 mg (n=4), grade 2): 1
- Hypotension, No. subjects ([1]; Cohort 2 10 mg (n=5), grade 1): 1
- Flushing, No. subjects ([1]; Cohort 8 300 mg (n=5), grade 1): 1
- Headache, No. subjects ([1]; Cohort 8 300 mg (n=5), grade 1): 3
- Nausea, No. subjects ([1]; Cohort 8 300 mg (n=5), grade 1): 2
- Vomiting, No. subjects ([1]; Cohort 8 300 mg (n=5), grade 1): 1
- Anorexia, No. subjects [1, 5]: 2
- Diarrhea, No. subjects [1, 5]: 2
- Fatigue, No. subjects [1, 5]: 2
- Hypotension, No. subjects [1, 5]: 2
- Nausea, No. subjects [1, 5]: 4
- Vomiting, No. subjects [1, 5]: 1
- Fatigue, No. subjects ([1]; Cohort 9 120-180-240 mg (n=7), grade 2): 2
- DLTs reported ([1]; Cohort 9 intra-patient dose escalation 120-180-240 mg): two DLTs (grade 3 pneumonitis at 240 mg and grade 3 rash at 180 mg)
- Anorexia, Total No. subjects ([1]; all cohorts (n = 51)): 7 (13.7%)
- Diarrhea, Total No. subjects ([1]; all cohorts (n = 51)): 7 (13.7%)
- Fatigue, Total No. subjects ([1]; all cohorts (n = 51)): 9 (17.6%)
- Flushing, Total No. subjects ([1]; all cohorts (n = 51)): 6 (11.8%)
- Headache, Total No. subjects ([1]; all cohorts (n = 51)): 12 (23.5%)
- Hypotension, Total No. subjects ([1]; all cohorts (n = 51)): 20 (39.2%)
- Nausea, Total No. subjects ([1]; all cohorts (n = 51)): 15 (29.4%)
- Vomiting, Total No. subjects ([1]; all cohorts (n = 51)): 7 (13.7%)
- dose-limiting toxicities ([1]; dose doubling from 5 - 160 mg): no dose-limiting toxicities reported
- time of occurrence of hypotension after dosing ([1]; in vivo): ≤ 8 h
- maximally tolerated dose ([1]; orally on days 1, 3 and 5 of each week, 28-day cycles): 180 mg
- half-life [2]: 864 to 1930 min
- AUC ([2]; 180 mg): 13.4 µM·h
- Cmax ([2]; 180 mg): 383 nM
- change of p-GSK3β levels in platelet-rich plasma vs predose ([3]; 300 mg, 2 - 6 hrs (legend: 2 - 24 hrs) after treatment, Dunnett's test): statistically significant reduction; also recorded: reduced; also recorded: transient reduction
- change of p-GSK3β levels in platelet-rich plasma vs predose ([3]; doses lower than 300 mg): not significant
- post-treatment biopsies showing a reduction of p-cofilin ([4]; 180 mg dose level): 5/8
- post-treatment biopsies with ≥50% (>50%) reduction of p-cofilin ([4]; 180 mg thrice a week): 3/8
- paired biopsies with reduction of p-MLC2 (H scores) post-treatment (p-MLC2 in tumor biopsies): 1/5
- tumor response (advanced solid tumors): No complete or partial responses; also recorded: no clinical responses
- IC50 (ROCK I): 6 nM
- IC50 (ROCK 2): 4 nM
- IC50 (AKT1): 38 nM
- IC50 (AKT2): 402 nM
- IC50 (AKT3): 50 nM
